Screening results from PubChem BioAssay.
Compounds with a hit are over-represented: about 3.7% of the library has one in this group of screens.
NPY-Y2 antag = NPY-Y2 (human) receptor antagonism; P49146; NPY-Y2 expressing cells, antagonist mode; inhibition, % at 2.7 µM; 140,000 compounds, 0.99% hits; AID 793
Target sequence (P49146 whole entry, looked up): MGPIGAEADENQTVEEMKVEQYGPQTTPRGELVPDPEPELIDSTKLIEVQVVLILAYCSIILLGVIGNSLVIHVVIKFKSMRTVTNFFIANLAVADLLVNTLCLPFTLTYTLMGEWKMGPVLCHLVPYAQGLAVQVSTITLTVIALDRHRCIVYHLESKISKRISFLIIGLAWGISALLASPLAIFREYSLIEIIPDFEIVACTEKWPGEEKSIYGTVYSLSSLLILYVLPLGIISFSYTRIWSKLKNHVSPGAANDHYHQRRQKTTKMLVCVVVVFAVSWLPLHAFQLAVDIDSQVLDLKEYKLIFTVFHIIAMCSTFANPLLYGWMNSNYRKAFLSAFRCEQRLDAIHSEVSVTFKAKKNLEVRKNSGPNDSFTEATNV
NPY1 pot ag = potentiates or activates human NPY-Y1 receptor | AID 1304 | P25929 | NPY-Y1 expressing cells, potentiator/agonist activation | 220,000 compounds, 0.37% hits | activation, % at 3.6 µM; in the data active = activation above about 33%, passing the limit was not always enough;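 note: cells stimulated with NPY at EC10 then isoproterenol at EC100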
Target sequence (P25929 whole entry, looked up): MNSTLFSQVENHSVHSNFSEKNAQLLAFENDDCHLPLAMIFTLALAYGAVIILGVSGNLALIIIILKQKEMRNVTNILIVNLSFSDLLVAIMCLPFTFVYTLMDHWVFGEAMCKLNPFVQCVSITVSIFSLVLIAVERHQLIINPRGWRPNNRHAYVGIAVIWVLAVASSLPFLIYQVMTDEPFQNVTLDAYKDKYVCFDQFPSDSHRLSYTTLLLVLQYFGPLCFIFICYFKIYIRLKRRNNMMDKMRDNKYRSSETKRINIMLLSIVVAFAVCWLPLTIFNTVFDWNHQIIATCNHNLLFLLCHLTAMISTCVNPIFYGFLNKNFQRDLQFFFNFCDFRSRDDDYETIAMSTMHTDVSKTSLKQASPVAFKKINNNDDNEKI
NPY-Y1 antag = NPY-Y1 (human) receptor antagonism | 200,000 compounds, 1% hits | inhibition, % at 3.6 µM | AID 1040 | P25929 | HEK293-CNG Y1 cells, membrane potential fluorescence; NPY at EC95, then isoproterenol;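 active = inhibition above the campaign mean inhibition of all tested compounds plus 3 SD, cut at about 20% in these data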
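Material: HEK293 Y1/CNG channel cell line; also added: NPY (25 nM), isoproterenol (1 µM), Ro 20-1724 (25 µM); doses: one concentration, 3.6 µM, in 0.4% DMSO; schedule: compound incubation 1 h at room temperature, readout 45 min post-stimulation; technique: membrane potential fluorescence; measure: fluorescence ratio normalized to % inhibition between controls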
NPY2 pot ag = human NPY-Y2 potentiation or agonism, primary screen; cells expressing NPY-Y2, potentiator/agonist read-out; P49146; 220,000 compounds, 0.45% hits; activation, % at 3.6 µM; AID 1359; in the data active = activation above about 27%;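 note: cells stimulated with NPY near EC25 plus isoproterenol at EC100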
Furin inhibitor = human furin inhibition | P09958 | purified furin, fluorogenic substrate cleavage | inhibition, % at 20 µM or 30 µM | 220,000 compounds, 0.061% hits; in the data active = inhibition above about 25%
KCC2 mod = KCC2 (human) Cl- transport modulation; KCC2 cells, thallium flux FluoZin-2 fluorescence; Q9H2X9; B-score of Tl+ flux slope (higher = more flux/activation; lower = inhibition) at 10 µM; AID 1456; 190,000 compounds, 2.2% hits;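 active = thallium flux slope and its plate-corrected score both differing from the plate sample mean at a set confidence after two filtering rounds, in either direction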;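 note: slope of fluorescence scaled to starting intensity during 10 to 20 s after thallium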
NPY-Y1 ant conf = confirmation of human neuropeptide Y receptor Y1 antagonists. 1,200 compounds, 21% hits. inhibition, % at 3.6 µM. AID 1254. shares compounds with NPY-Y1 antag. HEK293-CNG NPY-Y1, membrane potential fluorescence, cAMP; NPY challenge against isoproterenol-raised cAMP; in the data active = inhibition above about 20%
NPY2 antag ctr = human NPY-Y2 antagonism in NPY-Y1 counter-screen; HEK293 NPY-Y2 CNG membrane potential fluorescence; cells given NPY, then isoproterenol; AID 1255; inhibition, % at 3.6 µM; shares compounds with NPY-Y1 antag; 1,200 compounds, 28% hits
Each line names hits and unclear results; the compound was inactive in the other large screens (follow-up assays come after a bar, where shown). Cut-off read from the data, not from the text of the source, unless noted: active = inhibition above about 17%; inactive = the rest.

COc1ccccc1NC(=O)Cc1noc(CSc2cc(C)c3ccccc3n2)n1	NPY-Y1 antag 20 | NPY-Y1 ant conf inactive | NPY2 antag ctr inactive
Cc1c(N2C(=O)c3ccccc3C2(O)c2ccccc2)c(=O)n(-c2ccccc2)n1C (configuration not stated)	none (no result: NPY-Y2 antag, NPY-Y1 antag)
OCC1(Cc2ccccc2Cl)CCN(C/C=C/c2ccccc2)CC1	NPY-Y1 antag 27 (no result: NPY-Y2 antag) | NPY-Y1 ant conf inactive | NPY2 antag ctr inactive
Cc1cc(-c2ccccc2)nc(Oc2cccc(C(F)(F)F)c2)c1S(C)(=O)=O	NPY-Y1 antag 29 | NPY-Y1 ant conf inactive | NPY2 antag ctr inactive
Cc1ccc(-n2cccc2/C=C2/C(=N)N3C(=NC2=O)SN=C3S(C)(=O)=O)cc1Cl	none
Cc1cc(Nc2ccc([N+](=O)[O-])cc2)nc2ccccc12	NPY-Y1 antag 24 (no result: NPY-Y2 antag, KCC2 mod) | NPY-Y1 ant conf inactive | NPY2 antag ctr inactive
COC(=O)c1ccc(-c2noc(CN3CCCCC3c3nccn3C)n2)cc1 (configuration not stated)	NPY-Y1 antag 33 (no result: NPY-Y2 antag) | NPY-Y1 ant conf inactive | NPY2 antag ctr inactive
COc1ccc(S(=O)(=O)N(C)CC(=O)N2CCC(C(N)=O)CC2)cc1Cl	none
O=C(CCC(=O)Nc1nnc(C2CCCCC2)s1)NCc1ccccc1	none (no result: NPY-Y2 antag, NPY-Y1 antag)
COc1ccccc1NC(=O)COc1ccc(Br)cc1CO	none (no result: KCC2 mod)
Cc1ccccc1OCC(O)CN1CCN(C)CC1 (configuration not stated)	none (no result: NPY-Y2 antag)
CCc1ccc2[nH]c(=O)c(CN(CCN(CC)CC)C(=S)NCc3ccco3)cc2c1	NPY-Y1 antag 22 (no result: NPY-Y2 antag) | NPY-Y1 ant conf inactive | NPY2 antag ctr inactive
C=C(C)CSc1nnc(-c2cccc(S(=O)(=O)N(C)C)c2)n1-c1cc(OC)ccc1OC	NPY-Y1 antag 26 | NPY-Y1 ant conf inactive | NPY2 antag ctr inactive
CCn1c(C(=O)OC)cc2c1ccn2-c1ccc(F)cc1	NPY-Y1 antag 27 | NPY-Y1 ant conf inactive | NPY2 antag ctr inactive
COc1ccc(CNC(=O)COC(=O)/C=C/c2cccc(Br)c2)cc1OC	none (no result: NPY-Y2 antag)
Cc1cccc(Oc2sc(C(=O)c3ccccc3)c(N)c2C#N)c1C	NPY-Y1 antag 24 | NPY-Y1 ant conf inactive | NPY2 antag ctr inactive
COc1ccc(OC)c(C(c2nnnn2C2CCCC2)N2CCN(c3ccccc3)CC2)c1 (configuration not stated)	none
Cc1ccc(Nc2nc(N)nc(-c3oc4ccccc4c3C)n2)cc1	NPY-Y1 antag 24 (no result: NPY-Y2 antag) | NPY-Y1 ant conf inactive | NPY2 antag ctr 30
COc1ccc(-c2cc(-c3n[nH]c(=S)n3-c3cc(OC)ccc3OC)[nH]n2)cc1	NPY-Y1 antag 27 | NPY-Y1 ant conf 23 | NPY2 antag ctr 44
Cc1ccc(-c2nc(CCN3C(=O)c4ccccc4C3=O)cs2)cc1	NPY-Y1 antag 25 (no result: KCC2 mod) | NPY-Y1 ant conf inactive | NPY2 antag ctr inactive
COc1ccc(-c2cn(-c3ccc(C)cc3C)c(=O)[nH]2)cc1OC	none (no result: NPY-Y2 antag)
Cc1nc(-c2cccc(NS(=O)(=O)c3ccc4ccccc4c3)c2)cs1	NPY-Y1 antag 32 | NPY-Y1 ant conf inactive | NPY2 antag ctr inactive
CCNc1nc(NCC)nc(SCCOC(=O)c2ccccc2)n1	none
CCCn1nnc(NC(=O)c2cccc(Cl)c2)n1	NPY-Y1 antag 51 | NPY-Y1 ant conf inactive | NPY2 antag ctr inactive
Cc1c(N2C(=O)CSC2=S)c(=O)n(-c2ccccc2)n1C	NPY-Y1 antag 26 (no result: NPY-Y2 antag) | NPY-Y1 ant conf inactive | NPY2 antag ctr inactive
COCCCN1CCN(C2Cc3ccccc3Sc3ccc(Cl)cc32)CC1 (configuration not stated)	NPY-Y1 antag 26 | NPY-Y1 ant conf inactive | NPY2 antag ctr inactive
COc1ccc(CNCC(O)(c2ccc(F)cc2)c2ccc(F)cc2)cc1	NPY-Y1 antag 32 (no result: NPY-Y2 antag) | NPY-Y1 ant conf inactive | NPY2 antag ctr inactive
C=CCNC(=O)c1onc(CSc2ccc(Cl)cc2)c1C(=O)O	NPY-Y1 antag 22 | NPY-Y1 ant conf inactive | NPY2 antag ctr inactive
COc1ccc(N2CCc3c(C)nc4c(OC)cc(OC)cc4c32)cc1	NPY-Y1 antag 34 (no result: NPY-Y2 antag) | NPY-Y1 ant conf 26 | NPY2 antag ctr 24
N#C/C(N)=C(/C#N)N=Cc1cccc(Cl)c1	none (no result: NPY-Y2 antag, NPY-Y1 antag)
COc1ccc(-c2noc(CSc3nc4ccccc4c(=O)n3-c3ccccc3)n2)cc1	none
CC1(C)CC(=O)C(C=Nc2ccccc2)=C(O)C1	none
COC(=O)CN1C(=O)C2(C(C#N)=C(N)Oc3n[nH]c(-c4cccs4)c32)c2ccccc21 (configuration not stated)	none
COc1ccc(OCCSc2nnc(-c3ccc(OC)cc3)n2N)cc1	none
Cc1ccc(OCCN2C(=O)NC3(CCc4ccccc4C3)C2=O)cc1 (configuration not stated)	none
N#Cc1nc(-c2ccc(F)cc2)oc1NCc1cccc2c1OCO2	NPY-Y1 antag 22 | NPY-Y1 ant conf inactive | NPY2 antag ctr inactive
CCOC(=O)CSc1nc2ccccc2c(=O)n1Cc1ccco1	none
COc1ccc(CN(C)CC(=O)c2c(N)n(Cc3ccccc3)c(=O)n(C)c2=O)c(OC)c1	NPY-Y1 antag 24 | NPY-Y1 ant conf inactive | NPY2 antag ctr inactive
O=c1oc2ccccc2cc1-c1nc(-c2cccs2)cs1	NPY-Y1 antag 30 | NPY-Y1 ant conf inactive | NPY2 antag ctr inactive
O=C(CCCOc1ccccc1)Nc1ccc(Cl)cn1	none (no result: NPY-Y2 antag)
CCOC(=O)c1c(NC(=O)C2C3CCC(O3)C2C(=O)O)sc(C)c1-c1ccc(F)cc1 (configuration not stated)	none (no result: KCC2 mod)
COc1ccc(-c2n(Cc3ccccc3)c3ccccc3[n+]2Cc2ccccc2)cc1	NPY-Y1 antag 62 (no result: NPY-Y2 antag) | NPY-Y1 ant conf inactive | NPY2 antag ctr 22
COCc1ccc([C@@H]2C[C@H]3CN(Cc4ccccc4C)C(=O)[C@]34CCCN24)o1	none (no result: NPY-Y2 antag, KCC2 mod)
O=C(COC(=O)COc1ccc2ccccc2c1)NCC(F)(F)F	NPY-Y1 antag 29 (no result: NPY-Y2 antag) | NPY-Y1 ant conf inactive | NPY2 antag ctr inactive
COc1ccccc1N=Nc1nc(-c2ccccc2)c(-c2ccccc2)[nH]1	none
CCn1c(NC(C)=O)nc2ccccc21	none
COc1cc(CNCCc2c[nH]c3ccccc23)ccc1OCc1ccc(F)cc1	none
Cc1ccc2nc(NC(=O)CNS(=O)(=O)c3ccc(Br)s3)sc2c1	NPY-Y1 antag 20 | NPY-Y1 ant conf inactive | NPY2 antag ctr inactive
COc1ccc(-n2nc(C(=O)c3cccs3)cc(-c3nc4ccccc4[nH]3)c2=N)cc1	none
Cc1nc2ccccc2n1C1CCN(C(=O)Nc2ccccc2)CC1	none (no result: NPY-Y2 antag, KCC2 mod)
C=CCNCCCCOc1c(Cl)cc(C)cc1Br	NPY-Y1 antag 21 | NPY-Y1 ant conf inactive | NPY2 antag ctr 18
Cc1ccc(/C(O)=C2\C(=O)C(=O)N(CC(C)O)C2c2ccccn2)cc1 (configuration not stated)	none (no result: NPY-Y2 antag)
CC1CCCN(Cc2cccc(Oc3ccccc3)c2)C1 (configuration not stated)	NPY-Y1 antag 25 | NPY-Y1 ant conf inactive | NPY2 antag ctr inactive
